Laboratory results reported in ChEMBL document CHEMBL2385035 (J Med Chem, 2013).

Columns and labels:
[1] = Apparent permeability in MDCK cells expressing MDR1 at 3 uM after 60 mins by LC-MS/MS analysis; assay type: ADME, cell-based, Canis lupus familiaris; settings: dog
[2] = biological target: T1, Ileal sodium/bile acid cotransporter (Homo sapiens, UniProt Q12908); experiment: Inhibition of human ASBT expressed in HEK293 cells assessed as inhibition of [3H]-taurocholate uptake after 90 mins by scintillation counting analysis; assay type: cell-based
T1 sequence (Q12908 whole entry): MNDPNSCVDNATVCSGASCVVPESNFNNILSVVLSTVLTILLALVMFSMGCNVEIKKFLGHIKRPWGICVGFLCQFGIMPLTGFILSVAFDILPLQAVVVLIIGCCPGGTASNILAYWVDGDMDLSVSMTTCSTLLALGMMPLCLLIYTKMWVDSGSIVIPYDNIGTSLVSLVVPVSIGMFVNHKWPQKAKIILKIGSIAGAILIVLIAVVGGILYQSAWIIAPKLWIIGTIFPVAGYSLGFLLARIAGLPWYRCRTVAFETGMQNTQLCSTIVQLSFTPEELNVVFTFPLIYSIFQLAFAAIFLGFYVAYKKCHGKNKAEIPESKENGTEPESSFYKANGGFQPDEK

Mus musculus [3] = experiment: In vivo inhibition of ASBT in C57BL/6J mouse assessed as increase in fecal bile acid excretion measured for 24 hrs relative to 264W94; assay type: functional, Feces; set-up: concentration or dose not given beside the values
Mus musculus [4] = experiment: In vivo inhibition of ASBT in C57BL/6J mouse assessed as increase in fecal bile acid excretion measured for 24 hrs; assay type: functional; settings: Feces
[5] = Drug recovery in Sprague-Dawley rat feces at 10 mg/kg, po; assay type: ADME, organism-based; set-up: dose 10 mg/kg, route oral; settings: read-out: Drug recovery
[6] = Cmax in Sprague-Dawley rat portal vein blood at 10 mg/kg, po; assay type: ADME, organism-based; set-up: dose 10 mg/kg, route oral
Procedure, shortened: (§1)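 Fed male SD rats given a single oral gavage dose of 10 mg/kg. Maximum parent drug concentration measured in portal vein blood and in systemic blood.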

[7] = Cmax in Sprague-Dawley rat systemic blood at 10 mg/kg, po; assay type: ADME, organism-based; set-up: dose 10 mg/kg, route oral; procedure, shortened: as §1
[8] = Half life in Sprague-Dawley rat intestine at 10 mg/kg, po; assay type: ADME, organism-based; set-up: dose 10 mg/kg, route oral
[9] = biological target: T2, Ileal sodium/bile acid cotransporter (Rattus norvegicus, UniProt Q62633); experiment: Inhibition of rat ASBT expressed in HEK293 cells assessed as inhibition of [3H]-taurocholate uptake after 90 mins by scintillation counting analysis; assay type: cell-based
T2 sequence (Q62633 whole entry): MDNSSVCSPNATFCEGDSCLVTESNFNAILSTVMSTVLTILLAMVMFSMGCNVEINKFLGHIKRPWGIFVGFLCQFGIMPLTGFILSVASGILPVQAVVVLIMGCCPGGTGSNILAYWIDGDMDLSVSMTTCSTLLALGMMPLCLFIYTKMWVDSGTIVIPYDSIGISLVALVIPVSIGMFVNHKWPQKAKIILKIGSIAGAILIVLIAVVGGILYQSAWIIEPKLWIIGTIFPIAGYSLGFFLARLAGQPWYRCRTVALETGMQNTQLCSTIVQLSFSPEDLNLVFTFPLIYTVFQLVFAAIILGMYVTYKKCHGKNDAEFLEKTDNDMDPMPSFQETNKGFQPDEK

[10] = biological target: T3, Ileal sodium/bile acid cotransporter (Mus musculus, UniProt P70172); experiment: Inhibition of mouse ASBT expressed in HEK293 cells assessed as inhibition of [3H]-taurocholate uptake after 90 mins by scintillation counting analysis; assay type: cell-based
T3 sequence (P70172 whole entry): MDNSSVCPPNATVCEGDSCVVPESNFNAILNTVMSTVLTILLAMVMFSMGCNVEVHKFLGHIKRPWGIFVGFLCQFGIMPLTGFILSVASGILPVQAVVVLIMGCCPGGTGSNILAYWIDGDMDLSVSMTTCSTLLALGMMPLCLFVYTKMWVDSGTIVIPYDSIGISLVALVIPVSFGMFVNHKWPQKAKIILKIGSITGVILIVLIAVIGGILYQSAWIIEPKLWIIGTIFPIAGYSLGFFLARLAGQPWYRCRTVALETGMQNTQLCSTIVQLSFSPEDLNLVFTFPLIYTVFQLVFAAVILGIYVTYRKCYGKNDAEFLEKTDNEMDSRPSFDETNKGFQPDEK

| Structure (SMILES) | Papp at 1 h, 3 µM [1] [×10⁻⁶ cm/s] | IC50 [2] [nM] | Cmax [6] [ng/mL] | Cmax [7] [ng/mL] | other results |
| --- | --- | --- | --- | --- | --- |
| CCCC[C@]1(CC)CS(=O)(=O)c2cc(OCCCC(=O)O)c(OC)cc2[C@@H](c2ccccc2)N1 | 30.3 | 13 | – | – | – |
| CCCC[C@]1(CC)CS(=O)(=O)c2cc(CN[C@H](CC(=O)O)C(=O)O)c(OC)cc2[C@@H](c2ccccc2)N1 | 0.7 | – | 11 | 1 | Efficacy (Mus musculus [3]): 70%; ED50 (Mus musculus [4]): > 1 mg/kg; dose excreted [5]: 100% |
| CCCC[C@]1(CC)CS(=O)(=O)c2cc(C(=O)NCS(=O)(=O)O)c(OC)cc2[C@@H](c2ccccc2)N1 | 0.7 | – | 92 | 4 | – |
| CCCC[C@]1(CC)CS(=O)(=O)c2cc(OCCCS(=O)(=O)O)c(OC)cc2[C@@H](c2ccccc2)N1 | 0.8 | 50 | 289 | 1 | – |
| CCCC[C@]1(CC)CS(=O)(=O)c2cc(CN(CP(=O)(O)O)CP(=O)(O)O)c(OC)cc2[C@@H](c2ccccc2)N1 | – | > 3000 | – | – | – |
| CCCC[C@]1(CC)CS(=O)(=O)c2cc(C(=O)NCC(C)(C)C(=O)O)c(OC)cc2[C@@H](c2ccccc2)N1 | 4.3 | – | – | – | – |
| CCCC[C@]1(CC)CS(=O)(=O)c2cc(OCP(=O)(O)O)c(OC)cc2[C@@H](c2ccccc2)N1 | – | 900 | – | – | – |
| CCCC[C@]1(CC)CS(=O)(=O)c2cc(CNC(=O)C(=O)O)c(OC)cc2[C@@H](c2ccccc2)N1 | – | – | 87 | – | – |
| CCCC[C@]1(CC)CS(=O)(=O)c2cc(CS(=O)(=O)O)c(OC)cc2[C@@H](c2ccccc2)N1 | 0.9 | – | 170 | 3 | – |
| CCCC[C@]1(CC)CS(=O)(=O)c2cc(OCCCP(=O)(O)O)c(OC)cc2[C@@H](c2ccccc2)N1 | 1 | 133 | 260 | 7 | – |
| CCCC[C@]1(CC)CS(=O)(=O)c2cc(CNC(=O)CP(=O)(O)O)c(OC)cc2[C@@H](c2ccccc2)N1 | 0.3 | – | – | – | – |
| CCCC[C@]1(CC)CS(=O)(=O)c2cc(CN(CCS(=O)(=O)O)CCS(=O)(=O)O)c(OC)cc2[C@@H](c2ccccc2)N1 | 0.8 | – | – | – | – |
| CCCC[C@]1(CC)CS(=O)(=O)c2cc(CNC(=O)CNC(CC(=O)O)CC(=O)O)c(OC)cc2[C@@H](c2ccccc2)N1 | – | > 3000 | – | – | – |
| CCCC[C@]1(CC)CS(=O)(=O)c2cc(CN[C@@H](CC(=O)O)C(=O)O)c(OC)cc2[C@@H](c2ccccc2)N1 | 0.6 | – | 93 | 1 | – |
| CCCC[C@]1(CC)CS(=O)(=O)c2cc(CCCC(=O)O)c(OC)cc2[C@@H](c2ccccc2)N1 | 34.2 | – | – | – | – |
| CCCC[C@]1(CC)CS(=O)(=O)c2cc(OCC(=O)O)c(OC)cc2[C@@H](c2ccccc2)N1 | 1 | 34 | 1460 | 26 | – |
| CCCC[C@]1(CC)CS(=O)(=O)c2cc(C(CC(=O)O)CC(=O)O)c(OC)cc2[C@@H](c2ccccc2)N1 | 0.5 | > 3000 | 333 | 19 | – |
| CCCC[C@]1(CC)CS(=O)(=O)c2cc(OCCS(=O)(=O)O)c(OC)cc2[C@@H](c2ccccc2)N1 | 1.2 | 4 | 220 | 7 | – |

| Structure (SMILES) | Papp at 1 h, 3 µM [1] [×10⁻⁶ cm/s] | IC50 [2] [nM] | Cmax [6] [ng/mL] | Cmax [7] [ng/mL] | other results |
| --- | --- | --- | --- | --- | --- |
| CCCC[C@]1(CC)CS(=O)(=O)c2cc(CN[C@@H](CO)C(=O)O)c(OC)cc2[C@@H](c2ccccc2)N1 | 0.5 | – | 12 | 24 | Efficacy (Mus musculus [3]): 47%; ED50 (Mus musculus [4]): 0.012 mg/kg; dose excreted [5]: 63%; half-life [8]: 8 h |
| CCCC[C@]1(CC)CS(=O)(=O)c2cc(OCCP(=O)(O)O)c(OC)cc2[C@@H](c2ccccc2)N1 | 0.8 | 44 | 82 | 16 | – |
| CCCC[C@]1(CC)CS(=O)(=O)c2cc(CN(C)CCC(=O)O)c(OC)cc2[C@@H](c2ccccc2)N1 | – | 367 | – | – | – |
| CCCC[C@]1(CC)CS(=O)(=O)c2cc(CNCP(=O)(O)O)c(OC)cc2[C@@H](c2ccccc2)N1 | – | > 3000 | – | – | – |
| CCCC[C@]1(CC)CS(=O)(=O)c2cc(C(=O)NCCS(=O)(=O)O)c(OC)cc2[C@@H](c2ccccc2)N1 | 0.4 | – | 132 | 38 | – |
| CCCC[C@]1(CC)CS(=O)(=O)c2cc(CN(CC(=O)O)CC(=O)O)c(OC)cc2[C@@H](c2ccccc2)N1 | 0.4 | 245 | 56 | 43 | – |
| CCCC[C@]1(CC)CS(=O)(=O)c2cc(CCC(=O)O)c(OC)cc2[C@@H](c2ccccc2)N1 | 38.3 | – | – | – | – |
| CCCC[C@]1(CC)CS(=O)(=O)c2cc(CCP(=O)(O)O)c(OC)cc2[C@@H](c2ccccc2)N1 | 1.2 | – | – | – | – |
| CCCC[C@]1(CC)CS(=O)(=O)c2cc(CCC(=O)NCS(=O)(=O)O)c(OC)cc2[C@@H](c2ccccc2)N1 | 0.7 | – | – | – | – |
| CCCC[C@]1(CC)CS(=O)(=O)c2cc(CCC(=O)NC(CC(=O)O)CC(=O)O)c(OC)cc2[C@@H](c2ccccc2)N1 | – | > 3000 | – | – | – |
| CCCC[C@]1(CC)CS(=O)(=O)c2cc(CCCP(=O)(O)O)c(OC)cc2[C@@H](c2ccccc2)N1 | 0.7 | – | – | – | – |
| CCCC[C@]1(CC)CS(=O)(=O)c2cc(CN(C)CC(=O)O)c(OC)cc2[C@@H](c2ccccc2)N1 | 1 | – | 224 | 1 | – |
| CCCC[C@]1(CC)CS(=O)(=O)c2cc(CNC(=O)CS(=O)(=O)O)c(OC)cc2[C@@H](c2ccccc2)N1 | 1.9 | – | 122 | 26 | – |
| CCCC[C@]1(CC)CS(=O)(=O)c2cc(CCCS(=O)(=O)O)c(OC)cc2[C@@H](c2ccccc2)N1 | 0.7 | – | – | – | – |
| CCCC[C@]1(CC)CS(=O)(=O)c2cc(CN3CCC[C@H]3C(=O)O)c(OC)cc2[C@@H](c2ccccc2)N1 | – | > 3000 | – | – | – |
| CCCC[C@]1(CC)CS(=O)(=O)c2cc(CNCCS(=O)(=O)O)c(OC)cc2[C@@H](c2ccccc2)N1 | 1 | – | 7 | – | Efficacy (Mus musculus [3]): 73%; ED50 (Mus musculus [4]): 2.7 mg/kg; dose excreted [5]: 100%; half-life [8]: > 12 h; IC50 [9]: 2.3 nM; IC50 [10]: 0.9 nM |
| CCCC[C@]1(CC)CS(=O)(=O)c2cc(CCC(=O)NCC(=O)O)c(OC)cc2[C@@H](c2ccccc2)N1 | 1.2 | – | – | – | – |
